Assay outcomes deposited in PubChem by several laboratories.
T cruzi repl: T. cruzi replication inhibition. AID 1885. T. cruzi beta-gal in NIH3T3, luminescence, 90 h. inhibition, % (concentration not given with the values). hit rate 1.4% among 300,000;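 active = mean inhibition across valid replicates above about 55%, limit read from the data; inconclusive = mean below that limit but half or more replicates reach it; inactive = mean below it, under half of replicates reach it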;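 also: signal also drops with host cell toxicity which is not excluded here; higher percent means less beta-gal luminescence so fewer parasites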
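Material: NIH/3T3 host cells with β-galactosidase reporter T. cruzi; Input: 5,000 host fibroblasts per well; Medium: DMEM, 2% fetal bovine serum; Compound: 50 nL DMSO compound solution per well; Schedule: 3 h host attachment, then at least 90 h co-culture; Detection: luminescent β-galactosidase signal after 60 min lysis.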
Mdm2 MdmX PPI: human Mdm2/MdmX binding inhibition. O15151+Q00987. SaOS-2 split-luciferase Mdm2/MdmX complementation, luminescence. inhibition, % at 8 µM. hit rate 3% among 330,000. AID 485346;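 active = inhibition of at least 50% at 8 µM in the primary screen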
Target sequence (O15151 whole entry, looked up): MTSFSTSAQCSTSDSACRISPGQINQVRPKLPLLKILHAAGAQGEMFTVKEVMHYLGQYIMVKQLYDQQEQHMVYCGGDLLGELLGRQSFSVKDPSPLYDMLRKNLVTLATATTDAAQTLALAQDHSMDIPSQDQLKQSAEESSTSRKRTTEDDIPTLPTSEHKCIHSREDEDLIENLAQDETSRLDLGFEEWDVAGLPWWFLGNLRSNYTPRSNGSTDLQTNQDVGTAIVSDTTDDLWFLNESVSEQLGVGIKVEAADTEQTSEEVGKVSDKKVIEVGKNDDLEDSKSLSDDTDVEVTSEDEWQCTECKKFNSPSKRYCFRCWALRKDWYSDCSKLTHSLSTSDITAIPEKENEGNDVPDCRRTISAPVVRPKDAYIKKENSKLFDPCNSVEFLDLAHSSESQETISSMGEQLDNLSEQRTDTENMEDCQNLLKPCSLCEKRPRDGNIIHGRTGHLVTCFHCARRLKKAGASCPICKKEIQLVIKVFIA
Target sequence (Q00987 whole entry, looked up): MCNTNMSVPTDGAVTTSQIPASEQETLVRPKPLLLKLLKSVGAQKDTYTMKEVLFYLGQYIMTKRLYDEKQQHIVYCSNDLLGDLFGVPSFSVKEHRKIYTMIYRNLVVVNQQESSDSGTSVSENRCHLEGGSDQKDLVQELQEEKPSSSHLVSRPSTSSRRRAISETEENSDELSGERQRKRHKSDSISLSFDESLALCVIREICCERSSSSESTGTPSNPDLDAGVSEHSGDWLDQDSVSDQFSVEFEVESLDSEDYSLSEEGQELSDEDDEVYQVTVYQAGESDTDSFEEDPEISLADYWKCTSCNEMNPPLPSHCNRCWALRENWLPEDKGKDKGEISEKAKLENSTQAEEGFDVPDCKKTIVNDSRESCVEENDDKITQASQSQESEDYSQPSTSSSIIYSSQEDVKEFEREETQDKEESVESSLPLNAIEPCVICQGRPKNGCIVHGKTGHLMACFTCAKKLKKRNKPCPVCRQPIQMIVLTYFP
SKKanGAS inh: SKKanGAS growth inhibition; hit rate 1.3% among 300,000; inhibition, % at 7.5 µM; S. pyogenes SKKanGAS, kanamycin growth, BacTiter-Glo, 6 h; AID 1662;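 active = mean replicate score, as percent of positive control median, at least 50; inconclusive = mean below 50 but one replicate at or above 50; inactive = mean and every replicate below 50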;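 also: strain carries kanamycin resistance gene driven by streptokinase promoter and grows in 40 µg/ml kanamycin; loss of luminescence reflects streptokinase promoter inhibition or plain growth inhibition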
CSC inhib: cancer stem cell inhibition | cancer stem cell-like cells viability, luminescence | inhibition, % at 7.5 µM | hit rate 1.1% among 300,000 | AID 2717; in the data active = inhibition above about 75%; inconclusive = no clear call, values can overlap the other calls; tested in HMLE shEcad cells
Beta apoptosis: beta cell apoptosis inhibition; INS-1E cytokine-induced death, ATP luminescence, 48 h; percent of positive-control rescue, neutral wells zero; protection from apoptosis, % (test concentration not listed); hit rate 0.8% among 300,000;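 active = Every replicate reaches about 75%, or at least half do and their mean reaches it too, limit read from the data; inconclusive = At least half of replicates reach the limit but their mean does not; inactive = Under half of replicates reach the limit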;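 also: higher means more ATP so stronger rescue from cytokine killing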
Calb FLC: C. albicans growth modulation with fluconazole | C. albicans CaCi-2 + fluconazole, Alamar Blue growth, 48 h | growth inhibition, % (concentration not given with the values) | hit rate 0.57% among 300,000;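 active = growth inhibition above about 58% in most replicates, limit read from the data, passing the limit was not always enough; inconclusive = exactly half the replicates above a set limit; inactive = most replicates below a set limit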;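 also: all wells also contain fluconazole at 8 µg/ml as a sub-toxic cotreatment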
Mdm2-MdmX conf: human Mdm2/MdmX binding inhibition, confirmed. shares compounds with Mdm2 MdmX PPI. luminescent assay. inhibition, % at 8 µM. hit rate 55% among 10,000. AID 489028; in the data active = inhibition above about 40%
FLuc counter: counter-screen for Mdm2/MdmX inhibitors: full-length luciferase; shares compounds with Mdm2 MdmX PPI; SaOS-2 full-length luciferase counterscreen, luminescence; inhibition, % at 8 µM; hit rate 77% among 6,200;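 active = mean inhibition at 8 µM reaching about 37%, which flags the compound as non-specific, limit read from the data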;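 also: p53-null SaOS-2 cells with luciferase driven by a doxycycline-inducible promoter; compound on cells about two nights before reading with doxycycline added after day one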
A number is an active result. Most compounds without a hit are left out; they make up all but 5.7% or so of the library.

For Nc1c(C(=O)O)ccc2c1C(=O)c1ccccc1C2=O the results were T cruzi repl inactive, Mdm2 MdmX PPI inactive, SKKanGAS inh inactive, CSC inhib inactive, Beta apoptosis inactive and Calb FLC inactive.
O=C(Nc1nnc(-c2ccncc2)o1)C1CCCCC1 was read as T cruzi repl inactive, Mdm2 MdmX PPI inactive, SKKanGAS inh inactive, CSC inhib inactive, Beta apoptosis inactive and Calb FLC inactive.
For COC(=O)c1c(NC(=O)CN2CCC3(O)CCCCC3C2c2ccc(F)cc2)sc(C)c1C (configuration not stated) the results were T cruzi repl inactive, Mdm2 MdmX PPI 53.3, SKKanGAS inh inactive, CSC inhib inactive, Beta apoptosis inactive, Calb FLC inactive and Mdm2-MdmX conf inactive.
CCCCCCCCC[n+]1cccc2c3ccccc3ccc21 was read as T cruzi repl 59, Mdm2 MdmX PPI 91, SKKanGAS inh inactive, CSC inhib inactive, Beta apoptosis 111, Calb FLC inactive, Mdm2-MdmX conf 87 and FLuc counter 57.
CSc1nc(Cl)c(Cc2ccc(OC(C)C)cc2)c(N2CCOCC2)n1 was read as T cruzi repl inactive, Mdm2 MdmX PPI inactive, SKKanGAS inh inactive, CSC inhib inactive, Beta apoptosis inactive and Calb FLC inactive.
For C/C(=N\NC(=O)c1ccc(O)cc1)c1cccc(NC(=O)c2ccc(Cl)cc2)c1 the results were T cruzi repl inactive, Mdm2 MdmX PPI 58.3, SKKanGAS inh inactive, CSC inhib inactive, Beta apoptosis inactive, Calb FLC inactive and Mdm2-MdmX conf inactive.
CN1CCN(C(=O)CN(C)S(=O)(=O)c2ccc(F)cc2)CC1 was read as T cruzi repl inactive, Mdm2 MdmX PPI inactive, SKKanGAS inh inactive, CSC inhib inactive, Beta apoptosis inactive and Calb FLC inactive.
`O=C(OCC(=O)N1CCOCC1)c1cc(=O)[nH]c2ccccc12` gave Mdm2 MdmX PPI inactive, CSC inhib inactive and Beta apoptosis inactive.
Screening Cc1cc(NC(=O)CC2CCCC2)n(-c2nc3ccccc3[nH]2)n1 returned T cruzi repl inactive, Mdm2 MdmX PPI 57, SKKanGAS inh 51, CSC inhib inactive, Beta apoptosis inactive, Calb FLC inactive and Mdm2-MdmX conf inactive.
For Oc1ccc(N=Nc2n[nH]c(-c3ccc(Br)cc3)n2)cc1 the results were T cruzi repl inactive, SKKanGAS inh inactive, CSC inhib inactive, Beta apoptosis inactive and Calb FLC inactive.
`COc1cc(C#Cc2c(-c3cncn3C)n(C)c3ccc(-c4ccc(CN5CCOCC5)cc4)cc23)cc(OC)c1` gave Mdm2 MdmX PPI 70, Beta apoptosis inactive and Mdm2-MdmX conf inactive.
For CCN1CCN(c2c(Cl)cccc2NC(=O)c2ccc([N+](=O)[O-])o2)CC1 the results were T cruzi repl inactive, Mdm2 MdmX PPI 55, SKKanGAS inh inactive, CSC inhib inactive, Beta apoptosis 103, Calb FLC inactive and Mdm2-MdmX conf inactive.
CCN(CC)c1ccc(/C=N/N=C(c2ccccc2)c2ccccc2)c(O)c1 was read as T cruzi repl inactive, Mdm2 MdmX PPI inactive, SKKanGAS inh inactive, CSC inhib inactive, Beta apoptosis inactive and Calb FLC inactive.
For Cc1oc(-c2ccccc2Cl)nc1CSCC(=O)N1CCCC1 the results were T cruzi repl inactive, Mdm2 MdmX PPI 78, SKKanGAS inh inactive, CSC inhib inactive, Beta apoptosis inactive, Calb FLC inactive, Mdm2-MdmX conf 84 and FLuc counter inactive.
Cc1ccc(C(=O)Nc2cccc(C(F)(F)F)c2)cc1NC(=O)c1nccn1C was read as T cruzi repl inactive, Mdm2 MdmX PPI inactive, SKKanGAS inh inactive, CSC inhib inactive, Beta apoptosis inactive and Calb FLC inactive.
Screening CC1=C(C(=O)OCc2ccc3c(c2)OCO3)C(c2ccccc2)NC(=O)N1 (configuration not stated) returned T cruzi repl inactive, Mdm2 MdmX PPI 87.0, SKKanGAS inh inactive, CSC inhib inactive, Beta apoptosis inactive, Calb FLC inactive, Mdm2-MdmX conf 90.9 and FLuc counter 51.5.
`O=C1c2cccc3cccc(c23)C(=O)N1Cc1cccnc1` gave T cruzi repl inactive, Mdm2 MdmX PPI inactive, SKKanGAS inh inactive, CSC inhib inactive, Beta apoptosis inactive and Calb FLC inactive.
For CC(C)(C)NC(=O)CC1C[C@H](C(=O)N2CCCCC2)[C@@]2(CCc3ccccc3)c3[nH]c4ccccc4c3CCN2C1=O (some centres not stated) the results were Mdm2 MdmX PPI 61.9, CSC inhib inactive, Beta apoptosis inactive, Mdm2-MdmX conf 49.7 and FLuc counter 70.0.
For COc1ccc(S(=O)(=O)N2CCCCC2)cc1NC(=O)CCCOc1ccc(C)cc1 the results were Mdm2 MdmX PPI inactive, CSC inhib inactive and Beta apoptosis inactive.
Screening C=CC(C)(C)c1c2occc2c(O)c2ccc(=O)oc12 returned Mdm2 MdmX PPI inactive.
Screening N#C/C(=C\c1cn(CCOc2ccccc2F)c2ccccc12)C(=O)NCc1cccs1 returned T cruzi repl inactive, Mdm2 MdmX PPI 54, SKKanGAS inh inactive, CSC inhib inactive, Beta apoptosis inactive, Calb FLC inactive and Mdm2-MdmX conf inactive.
`COCC(=O)N/N=C\c1cccc(OC)c1OC/C=C/c1ccccc1` gave T cruzi repl inactive, Mdm2 MdmX PPI 55, SKKanGAS inh inactive, CSC inhib inactive, Beta apoptosis inactive, Calb FLC inconclusive and Mdm2-MdmX conf inactive.
Screening C[C@@H]1CN([C@@H](C)CO)C(=O)Cc2cc(NC(=O)Nc3ccc4c(c3)OCO4)ccc2O[C@@H]1CN(C)C(=O)NC1CCCCC1 returned Mdm2 MdmX PPI inactive and Beta apoptosis inactive.
For O=C(CSc1nc2ccccc2c(=O)n1-c1ccc(Cl)cc1)N/N=C/C=C/c1ccccc1[N+](=O)[O-] the results were T cruzi repl inactive, Mdm2 MdmX PPI inactive, SKKanGAS inh inactive, Beta apoptosis inactive and Calb FLC inactive.
Screening COC(=O)CCC(=O)NC(=S)Nc1sc(C)c(C)c1C(N)=O returned T cruzi repl inactive, Mdm2 MdmX PPI 61.0, SKKanGAS inh inactive, CSC inhib inactive, Calb FLC inactive, Mdm2-MdmX conf 57.9 and FLuc counter 91.5.
`CSc1cccc(NC(=O)C(=O)NCc2ccccc2)c1` gave T cruzi repl inactive, Mdm2 MdmX PPI inactive, SKKanGAS inh inactive, CSC inhib inactive, Beta apoptosis inactive and Calb FLC inactive.
COc1cc2ccccc2cc1C(=O)N/N=C/c1ccc2c(c1)OCO2 was read as T cruzi repl inactive, Mdm2 MdmX PPI 50.9, SKKanGAS inh inactive, CSC inhib inactive, Beta apoptosis inactive, Calb FLC inactive, Mdm2-MdmX conf 70.5 and FLuc counter 53.4.
